Active and inactive are the calls of the source. The calls are words filed in the database; no cut-off is given here.

Data on ten compounds can be found in ChEMBL document CHEMBL5712896, “Targeting EHMT2 reverses EGFR-TKI resistance in NSCLC by epigenetically regulating the PTEN/AKT signaling pathway” (2018).

The test system of assay [1] is HCC827ER. Kind of assay: Induction of apoptosis in human HCC827ER cells assessed as increased cleaved-PARP expression at 10 uM measured by Western blot analysis. Type of assay: functional, cell-based. In outline:
(§1)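 Resistant PC9/ER and HCC827/ER cells treated with 10 μM epigenetic inhibitor (DMSO control). Cleaved PARP detected by western blot on 10–15% SDS-PAGE with ECL, normalized to β-actin.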
For orientation: A western blot detects proteins with antibodies after separation by electrophoresis.

Assay [2] relates to PC-9/ER. Kind of assay: Induction of apoptosis in human PC-9/ER cells assessed as increased cleaved-PARP expression at 10 uM measured by Western blot analysis. Type of assay: functional, cell-based. A digest of the protocol:
as §1

In assay [3] the test system is PC-9/ER. Kind of assay: Antiproliferative activity against human PC-9/ER cells assessed as inhibition of cell growth upto 10 uM incubated for 48 hrs by MTT assay. Type of assay: functional, cell-based. A digest of the protocol: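 PC9/ER cells (made resistant by 3 months in Erlotinib, 0.5–2 μM, RPMI-1640 with 10% FBS) seeded at 8 × 10^4 cells/ml, left overnight, then exposed to 5 or 10 μM inhibitor (DMSO control) for 48 h. MTT (2.5 mg/ml stock) was added for 4 h at 37 °C, formazan dissolved in DMSO, OD read at 570 nm.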
In general terms: Tetrazolium dyes change colour on reduction, which living cells bring about.

Assay [4] in a line: Upregulation of PTEN mRNA expression level in human PC-9/ER cells assessed as increase in fold change at 10 uM by Western blot analysis. To be noted: in the assay text read “real-time RT-PCR” for “Western blot analysis”. Type of assay: functional. In outline:
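PC9/ER cells were treated with 10 μM UNC0638 or transfected with 20 nM EHMT2 siRNA, with DMSO or scramble siRNA as controls. Total RNA was extracted, reverse transcribed, and PTEN mRNA measured by SYBR Green real-time RT-PCR, normalized to GAPDH and expressed as fold change versus control. PTEN protein was checked separately by western blot against β-actin.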

The subject of assay [5] is PC-9/ER. Briefly: Induction of apoptosis in human PC-9/ER cells assessed as viable cells at 10 uM for 48 hrs by annexin V/PI staining based flow cytometric analysis (reference value: 94.2%). The format is functional. The settings on record: read-out: Activity. On the technique in general: A flow cytometer gives signals particle by particle.
Assay [6] relates to PC-9/ER. Kind of assay: Induction of apoptosis in human PC-9/ER cells assessed as early apoptotic cells at 10 uM for 48 hrs by annexin V/PI staining based flow cytometric analysis (reference value: 1.9%). The format is functional.
In assay [7] the test system is PC-9/ER. Briefly: Induction of apoptosis in human PC-9/ER cells assessed as late apoptotic cells at 10 uM for 48 hrs by annexin V/PI staining based flow cytometric analysis (reference value: 3.8%). Type of assay: functional.
Assay [8] deals with PC-9/ER. Briefly: Induction of apoptosis in human PC-9/ER cells assessed as necrotic cells at 10 uM for 48 hrs by annexin V/PI staining based flow cytometric analysis (reference value: 0.1%). Type of assay: functional.
Assay [9] deals with HCC827ER. Kind of assay: Induction of apoptosis in human HCC827ER cells assessed as viable cells at 10 uM for 48 hrs by annexin V/PI staining based flow cytometric analysis (reference value: 94.4%). The settings on record: read-out: Activity. Type of assay: functional.
The test system of assay [10] is HCC827ER. Briefly: Induction of apoptosis in human HCC827ER cells assessed as early apoptotic cells at 10 uM for 48 hrs by annexin V/PI staining based flow cytometric analysis (reference value: 1.8%). Type of assay: functional.
Assay [11] relates to HCC827ER. Kind of assay: Induction of apoptosis in human HCC827ER cells assessed as late apoptotic cells at 10 uM for 48 hrs by annexin V/PI staining based flow cytometric analysis (reference value: 3.5%). Type of assay: functional.
Assay [12] relates to HCC827ER. Briefly: Induction of apoptosis in human HCC827ER cells assessed as necrotic cells at 10 uM for 48 hrs by annexin V/PI staining based flow cytometric analysis (reference value: 0.3%). The format is functional.
The subject of assay [13] is PC-9/ER. Kind of assay: Antitumor activity against human PC-9/ER cells xenografted in SCID mouse assessed as inhibition of tumor growth at 2.5 mg/kg, ip bid for 3 weeks. The format is functional, organism-based. In outline: (§2)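 Male SCID mice, 7–8 weeks old, injected s.c. in the right flank with 5 × 10^6 PC9/ER cells in PBS. At an average tumor volume of 50 mm3, randomized into groups of n = 6: saline, UNC0642 2.5 mg/kg bid i.p., Erlotinib 12.5 mg/kg/day i.p., or both. Tumor volume tracked and body weight recorded; tumors weighed after sacrifice at 3 weeks.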

The test system of assay [14] is PC-9/ER. Kind of assay: Antitumor activity against human PC-9/ER cells xenografted in SCID mouse assessed as reduction of tumor weight at 2.5 mg/kg, ip bid for 3 weeks relative to control. The format is functional. More on the design: scale not given: the % may be the effect or the level left. In outline: as §2
Assay [15] deals with PC-9/ER. Kind of assay: Antitumor activity against human PC-9/ER cells xenografted in SCID mouse assessed as reduction of tumor weight at 2.5 mg/kg, ip bid for 3 weeks in presence of erlotinib relative to control. The format is functional. More on the design: scale not given: the % may be the effect or the level left. In outline: as §2
Assay [16] relates to Mus musculus. Kind of assay: In vivo inhibition of AKT phosphorylation in human PC-9/ER cells xenografted SCID mouse assessed as reduction of H3K9Me2 expression at 2.5 mg/kg, ip bid for 3 weeks. Type of assay: functional, organism-based. A digest of the protocol: (§3)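 Tumors were excised after 3 weeks from PC9/ER xenografts in SCID mice dosed with UNC0642 (2.5 mg/kg bid i.p.) with or without Erlotinib (12.5 mg/kg/day i.p.), saline as control. Tissue lysates were run on western blot for H3K9Me2, PTEN, p-AKT and AKT, normalized to β-actin or Histone3.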

In assay [17] the test system is Mus musculus. Briefly: In vivo inhibition of AKT phosphorylation in human PC-9/ER cells xenografted SCID mouse assessed as increase in PTEN expression at 2.5 mg/kg, ip bid for 3 weeks. Type of assay: functional, organism-based. In outline:
as §3

For the compound `CC(C)N(C[C@H]1O[C@@H](n2cnc3c(N)ncnc32)[C@H](O)[C@@H]1O)[C@H]1C[C@@H](CCc2nc3cc(C(C)(C)C)ccc3[nH]2)C1`, the result in the assay on HCC827ER [1] and in the assay on PC-9/ER [2] was inactive.
Take `COc1cc2c(NC3CCN(C(C)C)CC3)nc(C3CCCCC3)nc2cc1OCCCN1CCCC1`: the outcome with PC-9/ER [3], with HCC827ER [1] and in the assay on PC-9/ER [2] was Active. For the same compound, the “fold change (FC)” value in [4] turned out to be 2.5. Further, the viability at 10 µM turned out to be 38.5% with PC-9/ER [5] and 41.9% in the assay on HCC827ER [9]. Besides, the Activity in the assay on PC-9/ER [6] came out at 40.8%; in the assay with PC-9/ER [7], 20.5%; in the assay on PC-9/ER [8], 0.2%; with HCC827ER [10], 43.1%; in the assay on HCC827ER [11] it was 15%; with HCC827ER [12] it was 0%.
With `Cc1sc2c(c1C)C(c1ccc(Cl)cc1)=N[C@@H](CC(=O)OC(C)(C)C)c1nnc(C)n1-2`, in the assay with PC-9/ER [3], the result was Active. Further, the viability at 10 µM in the assay on PC-9/ER [5] was found to be 89.8%; in the assay with HCC827ER [9], 63.4%. For the same compound, the Activity with PC-9/ER [6] is recorded as 4.8%; in the assay with PC-9/ER [7], 5.2%; in the assay with PC-9/ER [8], 0.2%; in the assay with HCC827ER [10], 26.4%; in the assay with HCC827ER [11] it was 10%; in the assay on HCC827ER [12], 0.2%.
For the compound `O=C(/C=C/c1cccc(S(=O)(=O)Nc2ccccc2)c1)NO` [BELINOSTAT], the outcome in the assay with PC-9/ER [3] was Active. Besides, the viability at 10 µM turned out to be 75.8% in the assay with PC-9/ER [5] and 82.3% with HCC827ER [9]. Also, the Activity is reported as 12.8% with PC-9/ER [6]; 10.5% in the assay on PC-9/ER [7]; 0.9% with PC-9/ER [8]; 9.4% in the assay on HCC827ER [10]; 7% with HCC827ER [11]; 1.3% in the assay with HCC827ER [12].
With `COc1cc2nc(N3CCCC3)nc(NCCCCCN3CCCC3)c2cc1OC`, the result in the assay with HCC827ER [1] and in the assay on PC-9/ER [2] was inactive.
On to `O=C(O)CCNc1cc(N2CCc3ccccc3CC2)nc(-c2ccccn2)n1`, for which the outcome in the assay on HCC827ER [1] and in the assay with PC-9/ER [2] was inactive.
`COc1cc2c(NC3CCN(C(C)C)CC3)nc(N3CCC(F)(F)CC3)nc2cc1OCCCN1CCCC1`: in the assay on PC-9/ER [13], the result was Active. Also, the figures for the Activity in the assay with PC-9/ER [14] and in the assay with PC-9/ER [15] were 37.2% and 68.2%, respectively. The inhibition entry in the assay with Mus musculus [16] and in the assay with Mus musculus [17] was “Active” in each case.
Take `Cc1cn(CCN2CCN(c3ccccc3-c3cc(C#N)cc(C(=O)NCCCN4CCCC4)c3)CC2)c2ccccc12`: the outcome in the assay with HCC827ER [1] and in the assay on PC-9/ER [2] was inactive.
Consider `CC[C@H](C)n1cc(C)c2c(C(=O)NCc3c(C)cc(C)[nH]c3=O)cc(-c3ccc(N4CCNCC4)nc3)cc21`, for which the outcome in the assay on PC-9/ER [3], in the assay with HCC827ER [1] and with PC-9/ER [2] was Active.
As for `Nc1ncn([C@@H]2O[C@H](CO)[C@@H](O)[C@H]2O)c(=O)n1`, the result in the assay on PC-9/ER [3], with HCC827ER [1] and in the assay on PC-9/ER [2] was Active.
